Source: the EternaBench riboswitch data

Test system: MS2 coat protein
Experiment: apparent Kd, MS2 coat protein; higher = weaker binding; RNA-MaP array; FMN 200 µM where present
How it was run: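 Green signal from SNAP-549-labelled MS2 coat protein was normalised to red-channel RNA signal and to the median Fmax of control clusters. The protein was titrated from 0.7 or 1.5 nM, doubling to 3 µM, without and then with constant ligand, over designs transcribed by stalled E. coli RNA polymerase on Illumina sequencing-chip clusters, in 100 mM Tris-HCl pH 7.5, 80 mM KCl, 4 mM MgCl2, BSA, DTT, yeast tRNA and Tween-20. The apparent Kd is the median of filtered per-cluster binding-curve fits.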

[1] = designed as: OFF switch for flavin mononucleotide, no ligand
[2] = ligand present: flavin mononucleotide, designed as: OFF switch for flavin mononucleotide
[3] = designed as: ON switch for flavin mononucleotide, no ligand
[4] = ligand present: flavin mononucleotide, designed as: ON switch for flavin mononucleotide

Sequence	apparent Kd [1]	apparent Kd [2]	apparent Kd [3]	apparent Kd [4]
AUCCUUAACAAGGAUAUCGGGCGGGAAAUUGUUUGAGAAGGUGUGACAUGAGGAUCACCCAUGUGGCGCGUGGG	317 nM	257 nM	–	–
ACGACGAAAGUCGAACGAUGUAGCAGAAGGACAUGAGGAUCACCCAUGUCAGCUGUAACAGCCAUGUAGGAUAUGCUACAUCGC	4.38 nM	5.45 nM	–	–
GUGUACGGAGGAUAUGCUGGAAUCUAGCGAAGCUAGGUUCCACAUGAGGAUCACCCAUGUAGAAGGCUGUACAC	24.8 nM	14.2 nM	–	–
ACGCUUUGGGAGAAGGUACGUUAAAUUUUUUCCACAUGAGGAUCACCCAUGUAAGGAUAUCCCAUCGUUAAAUAGGCUACAGCA	8.92 nM	8.85 nM	–	–
CUAUGGGCAGGAUAUGCAUAUCGGGAGUGGUCGCAAGCGUUACAUGAGGAUCACCCAUGUAGAAGGGCCGCGUC	18.9 nM	20.4 nM	–	–
AUGUGGUGCGUAGGAUAUCAUUGAGGGUAACCCUGAGAAGGACGUGAGGACAUGAGGAUCACCCAUGUGGAUCACCCAUGUCAU	150 nM	301 nM	–	–
CGCUACUGCCAGAAGGACAUGAGGAUCACCCAUGUAGGAUAUGGGUGACGAGGACCAGUGUAGAGAAACUACGCUACAGUAGCG	–	–	89.4 nM	47.5 nM
AGAACGUCAGGAUAUGCAACAACAAGUAAAUAGAGAAGAAGGCAGAAGGGACAUGAGGAUCACCCAUGUAAGAA	36.6 nM	36.3 nM	–	–
CCUCCACAUGAGGAUCACCCAUGUCAGGAUAUCGUGCGCGCGUUUUCGGUCUUUCGCGCGAGAAGGGACGACUG	30.3 nM	30.9 nM	–	–
ACAUACGAUAGUAUGCCUGAGGGCAGAAGGCACAUGAGGAUCACCCAUGUAACGAUCUCUUCAAGUGAGGAUAUGUGCUCAUUG	49.8 nM	52.2 nM	–	–
AAACGGAUCCGCGGUUGAUGCUAACUAGAAGGGCAGGUCACAUGAGGAUCACCCAUGUAGUAUAUGUAGGAUAUAGGAAGCGUG	–	–	140 nM	26.9 nM
GGAUGACAAAGUCAUCCAUUACGAACAUGAGGAUCACCCAUGUAGGAUAUGCUACUCAAAGAGUAGCAGAAGGACAUGUGUCUU	31.2 nM	149 nM	–	–
AUCAGCUCGUCAGGAUAUACGUCACUGCGUCAGCAGUGUGGUAAGAUCACAUGAGGAUCACCCAUGUAGAAGGGAUGAGCUGAU	13.3 nM	288 nM	–	–
AGGUAGCAAGGAUAUACAACUUUGGGCACUGCCUCUUGGAGACAUGAGGAUCACCCAUGUAGAAGGUGCAGGCC	13.2 nM	33.9 nM	–	–
GCUUUAUUGGUCAGGAUAUACAUUUGCUACUCUUUGUAGAAGGGACAUGAGGAUCACCCAUGUACUUUACAUUC	16 nM	16.4 nM	–	–
GGAGGACAUGAGGAUCACCCAUGUGGAUGAACGCUAGGAUAUGCGUGCAGGAAGAGUGGAGCAGAAGGAGUGGGAU	–	–	26.4 nM	19.3 nM
GGACGUCACAUUAACAUGAGGAUCACCCAUGUCAAAAGACAUGAGGAUAUGGAUCCGAAAAGGAUCCAGAAGGCAUGGACGUCC	–	–	555 nM	36.6 nM
UCUGCUCGAGGAUAUACAUGAGGAUCACCCAUGUAUCCCAGAAGCAUGGCCUCAGGAUGUAGAAGGCGACGCUA	14.1 nM	18.5 nM	–	–
UGCUAGAAAGGAUAUACAUGAGGAUCACCCAUGUAACCCUAUAUGAGAGUUCCCGUUUGUAGAAGGUUCUCGUG	16.9 nM	26.5 nM	–	–
UGUCGGAGCAAAGGAUAUUACAUGAGGAUCACCCAUGUAUGAACCAAUAGCUGGAAACAGCAAUGUAAGAAGGCUGCUCCGACA	4.79 nM	5.81 nM	–	–
GUCUUCCUAGGAUAUACAUGAGGAUCACCCAUGUACAGUUUCGUCUAGGGAUACUCGCGUAGAAGGAGGUGGAU	20.8 nM	26.5 nM	–	–
CAUAUACAUGAGGAUCACCCAUGUGAGGAUAUGCUUUAUUAUUAUUAUUAUUAUUGUUGCAGAAGGUACAUUAC	24.2 nM	20.6 nM	–	–
GGCUUCUUCACAGGAUAUGGUUUUUUAAGUAUACAUGAGGAUCACCCAUGUCCAGAAGGGUGAGGGUUCGGCGUGCGGUGUCGG	–	–	384 nM	42.7 nM
AGCGGAUUGUAGAAGGGUGACAUGAGGAUCACCCAUGUUCAAAUGCGAUUUACGGUAAUUGAUCCACAGGAUAUACAGUCCGAG	–	–	905 nM	178 nM
GUCCCACAUGAGGAUCACCCAUGUGAGGAUAUGGAUUCGCUGGCCGUAGCCAGUGGAUCCAGAAGGCGCGUGAU	73.5 nM	77.2 nM	–	–
GGAUCGAGUGUGAGGAUAUACCACUGGAUACAGUGGUAGAAGGCACAUGAGGAUCACCCAUGUCUCUACGAUCC	16.1 nM	51.8 nM	–	–
GCUGCAUAGUCAGGAUAUGCAAAGUAAUAUAUGGAAACAUAUAUUACAACAUGAGGAUCACCCAUGUAGAAGGGACUGUGCAGU	15.9 nM	14.8 nM	–	–
AAGUCACAUGAGGAUCACCCAUGUCGUAAACGAUGAGGAUAUAGGAAAAAAAAAAAAAAACUAGAAGGUAUAACAA	–	–	69.3 nM	69.1 nM

Sequence	apparent Kd [1]	apparent Kd [2]	apparent Kd [3]	apparent Kd [4]
AAGCACGAAGAUUAUUAUGAAUAAACAUGAGGAUCACCCAUGUAGGAUAUCGACUCGAAUAGAGUCGAGAAGGACAUAACGUGC	6.85 nM	20.7 nM	–	–
CGCAUGUAAGGAUAUUAGUAGUAGUCAGAAUAGACUAUUACUGAGAAGGUACAUGAGGAUCACCCAUGUAAGCG	62.9 nM	419 nM	–	–
AUGAGUGUAAUGAUUGAGCCACUGCAGGAUAUCACAUGAGGAUCACCCAUGUGUCAGCCUCGGAGUGAGAAGGGCGGUUUCUUA	5.38 nM	10.6 nM	–	–
GUAGCAUACCGAGGAUAUUCAUAUCGUAAUCGAACAUGAGGAUCACCCAUGUGGCGAAAGCCUUGGGAGAAGGCGGAAUGCUAC	–	–	360 nM	25.9 nM
CCAGAUAUGUGAGGAUAUAGAGUGGAAUACACUCUAGAAGGUAUGUGAAAACAUGAGGAUCACCCAUGUCAUUGAUUAUCUGGA	–	–	26 nM	27.5 nM
UUUAUGUCAGGAUAUGAUUAGAUCUACUUUUGUAGAUCUAAUCAGAAGGGACAUGAGGAUCACCCAUGUAGUUU	126 nM	236 nM	–	–
AACGUCGAAGGAUAUACAUGAGGAUCACCCAUGUGGGACCUGUAGUCUCACCCAUCGUGUAGAAGGUUGAGGCA	32.2 nM	29.7 nM	–	–
CGCAAGUCAGGAUAUUCGACUGGUAAAUCAGUGGAUCAGUAGGAGAAGGGACAUGAGGAUCACCCAUGUAUGUA	43.2 nM	51.2 nM	–	–
UAUAUAUAGUAAGGAUAUGUAUAUUUUUUAUAAACAGAAGGUACUGACAUGAGGAUCACCCAUGUUUUAGUGUGGGCAUGUAGA	79.3 nM	122 nM	–	–
AAGUGGUUUAUAUAUAUAGAUAUCAGAAGGCGUGACAUGAGGAUCACCCAUGUGUACUGUCAUGACGAGGAUAUGACUAAUUGU	24 nM	19.5 nM	–	–
AGUAUGAUCCAGAAGGACAUAUGACCAAGACGAAACAUGAGGAUCACCCAUGUAGGAUAUGGAUCAUACAGGAUCGUGAGAUCA	6.14 nM	12 nM	–	–
GGCUACGUUUCGUAGCAGCUAGGUGAGGAUAUUCAAUUUUUCACAUGAGGAUCACCCAUGUAUGUGAAGAAGGCGCCUAGAAAA	–	–	11.7 nM	4.83 nM
GGACUUCCUGAGGAUAUGAAUCAACAUAUAGCUUUAGAAGGCAGGACAUGAGGAUCACCCAUGUGAACUCUUUC	49.8 nM	57.6 nM	–	–
UGUCGGAGCAGAGGAUAUACAUGAGGAUCACCCAUGUAAUAAAGUGAAGCCUGGAAACGGGCAAUGUAGAAGGCUGCUCCGACA	11.3 nM	87.8 nM	–	–
GUCUUACAUGAGGAUCACCCAUGUGAGGAUAUGGUUUCGCUGGCCGUAGCCAGUGGAACCAGAAGGCGCAUGAU	25.7 nM	44.9 nM	–	–
UCGUGUUAUACAGGAUAUGUUUAGGUAUAAUCAUUCAGUUAUUAAUUAAUGACAGAAGGGUAAACAUGAGGAUCACCCAUGUCA	179 nM	121 nM	–	–
UUGAUGUCAUCAGGAUAUAGUAUUUAAGACAUAUCUUCUUUCAAACAUGAGGAUCACCCAUGUCGCUAGAAGGGAUGAUUGAUU	17.3 nM	15.3 nM	–	–
UUACUCAUGUAAGGAUAUGCAGCCGUUUCGGCUGCAGAAGGUACUAUAAUACAUGAGGAUCACCCAUGUCUUUUUAAUUUGUAC	–	–	35.7 nM	23.1 nM
UUCGUGCAGCGUUGCUGUACGCGUACAUGAGGAUCACCCAUGUAGGAUAUGGUACGCUUUGCGUGCUAGAAGGAUAUGGAGAGG	15.2 nM	18.9 nM	–	–
ACGCGAUGGGAGAAGGUACUUUAAGAAUUUUUCACAUGAGGAUCACCCAUGUAAGGAUAUCCCAUCGUUAAAUAUUAUACAGCA	5.07 nM	4.82 nM	–	–
UGACGGCACACAGGAUAUAGUGCAGAAAGUGUACUAGAAGGGUGAGCACUCGUCCGGGCACAUGAGGAUCACCCAUGUCGUCGA	–	–	207 nM	512 nM
AAAUCUCAGAUAGGAUAUAUAGGAUAACUUAAGACCUAACAUGAGGAUCACCCAUGUGAUUAUUCGUAGAAGGAUCAUUGAACC	–	–	210 nM	233 nM
GGUCGUCACAUAUACAUGAGGAUCACCCAUGUAAAAUAACAUGAGGAUAUGGAUCCUAAUUGGAUCCAGAAGGCAUGGACGACC	–	–	6.29 nM	5.53 nM
UUCGUGCAGCUUUGCUGUACGCGUACAUGAGGAUCACCCAUGUAGGAUAUGGUAGGCUUUGCUUACUAGAAGGAUAGUGUGAUU	118 nM	81.8 nM	–	–
AAAACAUGAGGAUCACCCAUGUAAAGAUCGGAAAGUUAGAGUGAGGAUAUACAAAAUUUUAUAUAGUAGAAGGCACUGGGUACA	–	–	34.6 nM	33.5 nM
CGAUAAUAUAGAGGAUAUGUUUAACAUGAGGAUCACCCAUGUGACAUGGGAUUAAUAUAUAACUUACAGAAGGCUAUACAAUCG	34.1 nM	46.9 nM	–	–
AAUUAUUAUUGAGGAUAUCGUAUUGAAACAAUACGAGAAGGCGGAAUAAACAUGAGGAUCACCCAUGUGAGCCUGAUGCUUAUG	25 nM	36.1 nM	–	–
